This note sets out measurements from ChEMBL document CHEMBL1137201, “A virtual screening approach to finding novel and potent antagonists at the melanin-concentrating hormone 1 receptor” (J Med Chem, 2004).

Molecules are shown by their SMILES.

The IC50 is the concentration needed to halve the response being measured. Higher therefore signals lower potency. By Ki is commonly meant a dissociation constant, usually derived from enzyme kinetics or from competition with a known ligand. For orientation: inhibition means the change of the read-out against control, counted positive when it falls. Low readings indicate little suppression, high ones strong suppression.

Common to all, as to type: cell-based
Experiment [1] deals with T1, Melanin-concentrating hormone receptor 1 (Homo sapiens, UniProt Q99705). Description: Inhibition of Melanin-concentrating hormone 1 receptor expressed in CHO cells.
The target of experiment [2] is T1, Melanin-concentrating hormone receptor 1. Description: (§1) Binding affinity for Melanin-concentrating hormone 1 receptor expressed in CHO cells. Summed up: (§2)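 Scintillation proximity binding: CHO membranes (5 μg) overexpressing MCH-1R with wheat germ agglutinin SPA beads and 0.4 nM 125I-[Phe13,Tyr19]-MCH, 1 h at room temperature. Nonspecific binding was taken with 1 μM MCH. Bound label was scintillation-counted. IC50 came from six-point semilog concentration–response curves.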

Experiment [3] shares this target. Description: Percent inhibition of Melanin-concentrating hormone 1 receptor expressed in CHO cells at 10 uM. The method, boiled down: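 Same SPA radioligand binding setup: CHO MCH-1R membranes with 0.4 nM 125I-[Phe13,Tyr19]-MCH and WGA beads, 1 h at room temperature, 1 μM MCH for nonspecific binding. Compounds were screened at a single 10 μM concentration, and actives were retested in duplicate at 10 μM. Read-out is percent inhibition of specific binding.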

The target is the same in experiment [4]. Described as §1. The method, boiled down: as §2
The source holds these as a separate data set.

T1 sequence (Q99705 whole entry): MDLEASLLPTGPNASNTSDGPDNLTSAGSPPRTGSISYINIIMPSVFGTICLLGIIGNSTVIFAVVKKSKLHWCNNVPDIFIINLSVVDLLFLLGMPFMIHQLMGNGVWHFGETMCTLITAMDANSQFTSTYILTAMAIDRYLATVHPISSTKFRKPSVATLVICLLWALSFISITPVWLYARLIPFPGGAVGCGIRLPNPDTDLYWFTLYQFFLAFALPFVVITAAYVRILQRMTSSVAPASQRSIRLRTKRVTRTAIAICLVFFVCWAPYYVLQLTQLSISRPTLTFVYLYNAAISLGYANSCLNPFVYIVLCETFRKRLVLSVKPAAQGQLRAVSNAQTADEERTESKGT

In turn, `CCN1CCN(c2cc(C)c3cc(NC(=O)C(C)Oc4ccc(Cl)cc4Cl)ccc3n2)CC1` (stereo not given) showed an IC50 in experiment [1] of 230 nM. In other words, the sub-micromolar range.

Take `COc1cc(N2CCN(C[C@H]3C[C@@H]3c3ccccc3)CC2)ccc1Br`: the Ki in experiment [2] is below 1000 nM.

The compound `CCN1CCN(c2cc(C)c3cc(NC(=O)CCc4ccc(OC)cc4)ccc3n2)CC1` displayed an IC50 in experiment [1] of 730 nM.

Take `O=C(CNC(=O)OCc1ccccc1)NCC(CCCN1CCC(c2ccccc2)CC1)(c1ccccc1)c1ccccc1`: in experiment [1], half-maximal inhibition (IC50) required 5 nM.

`CCN1CCN(c2cc(C)c3cc(NC(=O)CSc4ccncc4)ccc3n2)CC1` registered an IC50 in experiment [1] of 8200 nM.

`O=C1c2cc(OCCC3CCN(Cc4ccc(C5=NCCN5)cc4)CC3)ccc2CCCN1Cc1ccccc1` gave an IC50 in experiment [1] of 300 nM.

Consider `CC(=O)N[C@@H]1CCN(CCCCN(C(=O)Nc2ccc(F)c(Cl)c2)c2ccc(-c3cccc(C#N)c3)cc2)C1`, for which, in experiment [2], the Ki is below 100 nM.

`Cc1cc(N2CCN(C)CC2)nc2ccc(NC(=O)CCC3CCCC3)cc12`: the inhibition in experiment [3] is 11.6%.

For the compound `CC[C@H](NC(=O)c1ccc(CC2CCN(Cc3ccc4c(c3)OCO4)CC2)cc1)c1ccc(C(=O)OC)cc1`, in experiment [2], the Ki was at most 1500 nM.

As to `CCN1CCN(c2cc(C)c3cc(NC(=O)COc4cccc(C)c4)ccc3n2)CC1`, half-maximal inhibition in experiment [1] (IC50) was put at 6600 nM.

Consider `COc1ccc(CCC(=O)Nc2ccc3nc(N4CCN(C)CC4)cc(C)c3c2)cc1`, for which the half-inhibitory concentration (IC50) in experiment [1] is 250 nM.

Regarding `Cc1cc(N2CCN(C)CC2)nc2ccc(NC(=O)C(C)Oc3ccc(Cl)cc3Cl)cc12` (stereo not given), 790 nM corresponded to half-maximal inhibition in experiment [1] (IC50). This IC50 lies about 3.2-fold higher than the previous one.

The compound `CCCCN(CCCC)c1ccc(CNC[C@H]2CC[C@H](N(C)C(=O)c3cccc4ccccc34)CC2)cc1` displayed a Kb in experiment [4] of 284 nM.

With `CN(C)CC1CCc2cc(NC(=O)c3ccc(-c4ccc(F)cc4)cc3)ccc2C1` (stereo not given), in experiment [1], the IC50 came to 5.5 nM.

Regarding `O=C(CCCN1CCC(O)(c2ccc(Cl)cc2)CC1)c1ccc(Cl)cc1`, in experiment [4], the Kb amounted to 9 nM.
